From article PMC6133080 (European Journal of Drug Metabolism and Pharmacokinetics, 2018)
Like-named read-outs stand apart in the source and are kept apart here.

How the values were obtained:
[1] = Ketoconazole study: safety and tolerability; format: in vivo, human; conditions: for Subjects with abdominal pain upper / Subjects with any AE (s) / Subjects with back pain / Subjects with dizziness / Subjects with dry mouth / Subjects with excoriation / Subjects with fatigue / Subjects with headache / Subjects with nasopharyngitis / Subjects with ocular hyperemia / Subjects with puncture site induration / Subjects with puncture site pain: nintedanib 50 mg single dose, ketoconazole 400 mg once daily for 3 days
Summary of the method: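 Healthy subjects in an open-label 2-way crossover with randomized sequences. The pilot period had 8 subjects and the main period 26 further subjects. Nintedanib 50 mg was given alone and after ketoconazole 400 mg once daily for 3 days (1 h after the last dose in the pilot), with ≥14 days between nintedanib doses. AEs from one drug intake to the next, washout included, were assigned to that treatment period (nintedanib, ketoconazole, or both). Labs, vital signs, 12-lead ECG and physical exam were also recorded.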

[2] = Rifampicin study: safety and tolerability; format: in vivo, human; conditions: for Subjects with any AE (s) / Subjects with chromaturia / Subjects with cough / Subjects with dermatitis contact / Subjects with diarrhea / Subjects with dizziness / Subjects with dysphagia / Subjects with eye pain / Subjects with fatigue / Subjects with feces discolored / Subjects with feeling hot / Subjects with flatulence / Subjects with headache / Subjects with influenza / Subjects with laceration / Subjects with nausea / Subjects with night sweats / Subjects with oropharyngeal pain / Subjects with pollakiuria / Subjects with rhinitis / Subjects with vessel puncture site paresthesia: nintedanib 150 mg single dose, rifampicin 600 mg once daily for 7 days
Summary of the method: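 26 healthy subjects in an open-label, two-period, fixed-sequence design. A single oral nintedanib 150 mg dose was given alone, then again the morning after the last oral rifampicin 600 mg once-daily dose (7 days), with ≥14 days between nintedanib doses. AEs within 72 h of each nintedanib dose were assigned to that period. AEs later than 72 h after nintedanib alone and before rifampicin started were counted as washout. Labs, vital signs, 12-lead ECG and physical exam were also assessed.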

[3] = format: in vivo, human
Summary of the method: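 Open-label, fixed-sequence, two-period study in 26 healthy subjects. A single oral 150 mg dose was given alone, then the morning after the last of 7 daily oral 600 mg co-drug doses. Doses were ≥14 days apart. Plasma sampled pre-dose to 72 h and assayed by LC-MS/MS. Cmax observed; AUC by linear-up/log-down trapezoidal rule; log values analysed by ANOVA (treatment fixed, subject random), giving geometric mean ratios with 90% CIs.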

[4] = cited from earlier work
[5] = format: in vivo, human; remark: listed apart in the source
[6] = system: p-glycoprotein (P-gp); conditions: cited from earlier work
[7] = system: CYP; conditions: in vitro; cited from earlier work
[8] = system: esterases; conditions: in vitro; cited from earlier work
[9] = single dose of nintedanib alone and with ketoconazole
[10] = co-administration with rifampicin
[11] = test nintedanib 150 mg + rifampicin 600 mg vs reference nintedanib 150 mg
[12] = co-administration with ketoconazole
[13] = test nintedanib 50 mg + ketoconazole 400 mg vs reference nintedanib 50 mg
[14] = single dose of nintedanib alone and with rifampicin

SMILES: CC(=O)N1CCN(c2ccc(OCC3COC(Cn4ccnc4)(c4ccc(Cl)cc4Cl)O3)cc2)CC1 (centres unmarked) [Ketoconazole]
- Subjects with abdominal pain upper [1]: 1 (2.9) n (%)
- Subjects with any AE (s) [1]: 3 (8.8) n (%)
- Subjects with back pain [1]: 0 n (%)
- Subjects with dizziness [1]: 0 n (%)
- Subjects with dry mouth [1]: 1 (2.9) n (%)
- Subjects with excoriation [1]: 0 n (%)
- Subjects with fatigue [1]: 0 n (%)
- Subjects with headache [1]: 2 (5.9) n (%)
- Subjects with nasopharyngitis [1]: 0 n (%)
- Subjects with ocular hyperemia [1]: 0 n (%)
- Subjects with puncture site induration [1]: 0 n (%)
- Subjects with puncture site pain [1]: 0 n (%)

SMILES: CO[C@H]1/C=C/O[C@@]2(C)Oc3c(C)c(O)c4c(O)c(c(/C=N/N5CCN(C)CC5)c(O)c4c3C2=O)NC(=O)/C(C)=C\C=C\[C@H](C)[C@H](O)[C@@H](C)[C@@H](O)[C@@H](C)[C@H](OC(C)=O)[C@@H]1C [Rifampicin]
- Subjects with any AE (s) [2]: 25 (100) n (%)
- Subjects with chromaturia [2]: 25 (100) n (%)
- Subjects with cough [2]: 1 (4.0) n (%)
- Subjects with dermatitis contact [2]: 0 n (%)
- Subjects with diarrhea [2]: 1 (4.0) n (%)
- Subjects with dizziness [2]: 2 (8.0) n (%)
- Subjects with dysphagia [2]: 1 (4.0) n (%)
- Subjects with eye pain [2]: 1 (4.0) n (%)
- Subjects with fatigue [2]: 2 (8.0) n (%)
- Subjects with feces discolored [2]: 3 (12.0) n (%)
- Subjects with feeling hot [2]: 1 (4.0) n (%)
- Subjects with flatulence [2]: 2 (8.0) n (%)
- Subjects with headache [2]: 5 (20.0) n (%)
- Subjects with influenza [2]: 0 n (%)
- Subjects with laceration [2]: 1 (4.0) n (%)
- Subjects with nausea [2]: 1 (4.0) n (%)
- Subjects with night sweats [2]: 1 (4.0) n (%)
- Subjects with oropharyngeal pain [2]: 0 n (%)
- Subjects with pollakiuria [2]: 1 (4.0) n (%)
- Subjects with rhinitis [2]: 1 (4.0) n (%)
- Subjects with vessel puncture site paresthesia [2]: 0 n (%)

SMILES: COC(=O)c1ccc2c(c1)NC(=O)/C2=C(\Nc1ccc(N(C)C(=O)CN2CCN(C)CC2)cc1)c1ccccc1 [Nintedanib]
- Subjects with abdominal pain upper [1]: 0 n (%)
- Subjects with any AE (s) [1]: 8 (25.8) n (%)
- Subjects with back pain [1]: 0 n (%)
- Subjects with dizziness [1]: 1 (3.2) n (%)
- Subjects with dry mouth [1]: 0 n (%)
- Subjects with excoriation [1]: 0 n (%)
- Subjects with fatigue [1]: 1 (3.2) n (%)
- Subjects with headache [1]: 5 (16.1) n (%)
- Subjects with nasopharyngitis [1]: 2 (6.5) n (%)
- Subjects with ocular hyperemia [1]: 1 (3.2) n (%)
- Subjects with puncture site induration [1]: 0 n (%)
- Subjects with puncture site pain [1]: 0 n (%)
- Serious AEs [1, 9]: No serious AEs
- Tolerability [1, 9]: well tolerated
- Effect on tmax and t½ of nintedanib ([3]; co-administration of rifampicin): unaffected
- Reduction of exposure to nintedanib based on AUC [3, 10]: about 50%
- Reduction of exposure to nintedanib based on Cmax [3, 10]: ~60%
- Tmax ([3]; human, plasma, oral): 4 h
- half-life ([3]; human, plasma, oral): 23.4 h
- AUC(0-inf) ([3]; human, plasma, po, 150 mg): 0.183 µg·h/mL
- AUC(0-t) ([3]; human, plasma, po, 150 mg): 0.173 µg·h/mL
- Cmax ([3]; human, plasma, po, 150 mg): 0.0221 µg/mL
- half-life ([3]; human, plasma, po, 150 mg): 22.5 h
- Relative bioavailability, GMR (90% CI) of AUC0–tz [3, 11]: 50.0 (46.9–53.3) %
- Relative bioavailability, GMR (90% CI) of AUC0–∞ [3, 11]: 50.1 (47.2–53.3) %
- Relative bioavailability, GMR (90% CI) of Cmax [3, 11]: 59.8 (53.8–66.4) %
- Terminal half-life [4]: 10 to 15 h
- Volume of distribution ([4]; geometric mean): 1050 L
- Percentage absorbed ([4]; nintedanib 100 mg in healthy volunteers, estimated): 23%
- Absolute bioavailability ([4]; nintedanib 100 mg in healthy volunteers): approximately 5%
- Time to maximum plasma concentration ([4]; oral administration): 2 to 4 h
- Time to steady state ([4]; oral dosing): ≤ 7 days
- Effect on tmax and t½ of nintedanib ([5]; co-administration of ketoconazole): unaffected
- Increase in exposure to nintedanib based on AUC [5, 12]: about 1.6 fold
- Increase in exposure to nintedanib based on Cmax [5, 12]: ~1.7 fold
- Tmax ([5]; human, plasma, oral): 3 h
- half-life ([5]; human, plasma, oral): 15.6 h
- AUC(0-inf) ([5]; human, plasma, po, 50 mg): 0.0386 µg·h/mL
- AUC(0-t) ([5]; human, plasma, po, 50 mg): 0.0357 µg·h/mL
- Cmax ([5]; human, plasma, po, 50 mg): 0.00419 µg/mL
- half-life ([5]; human, plasma, po, 50 mg): 18.1 h
- Exposure to nintedanib (AUC0–∞, Cmax, AUC0–tz) higher when co-administered with ketoconazole than alone ([5]; nintedanib 50 mg, ketoconazole 400 mg once daily for 3 days): 1.6–1.7 fold
- Relative bioavailability, GMR (90% CI) of AUC0–tz [5, 13]: 168.1 (155.3–182.0) %
- Relative bioavailability, GMR (90% CI) of AUC0–∞ [5, 13]: 160.5 (148.2–173.7) %
- Relative bioavailability, GMR (90% CI) of Cmax [5, 13]: 179.6 (157.6–204.8) %
- Subjects with any AE (s) [2]: 5 (19.2) n (%)
- Subjects with chromaturia [2]: 0 n (%)
- Subjects with cough [2]: 0 n (%)
- Subjects with dermatitis contact [2]: 0 n (%)
- Subjects with diarrhea [2]: 5 (19.2) n (%)
- Subjects with dizziness [2]: 0 n (%)
- Subjects with dysphagia [2]: 0 n (%)
- Subjects with eye pain [2]: 0 n (%)
- Subjects with fatigue [2]: 0 n (%)
- Subjects with feces discolored [2]: 0 n (%)
- Subjects with feeling hot [2]: 0 n (%)
- Subjects with flatulence [2]: 0 n (%)
- Subjects with headache [2]: 1 (3.8) n (%)
- Subjects with influenza [2]: 0 n (%)
- Subjects with laceration [2]: 0 n (%)
- Subjects with nausea [2]: 0 n (%)
- Subjects with night sweats [2]: 0 n (%)
- Subjects with oropharyngeal pain [2]: 0 n (%)
- Subjects with pollakiuria [2]: 0 n (%)
- Subjects with rhinitis [2]: 0 n (%)
- Subjects with vessel puncture site paresthesia [2]: 0 n (%)
- Serious AEs [2, 14]: No serious AEs
- Tolerability [2, 14]: well tolerated
- Substrate for p-glycoprotein (P-gp) [6]: substrate
- Share of CYP-dependent metabolism [7]: about 5%
- Share of ester cleavage [8]: about 25%
